Reference: ChEMBL document CHEMBL1153363, “Structure-activity relationships for a series of quinoline-based compounds active against replicating and nonreplicating Mycobacterium tuberculosis” (J Med Chem, 2009)
Values after ≈ are worked out from the molar mass of the structure shown.

Experiments:
Type in all cases: functional
Conditions in all cases: 168 h
[1] = system: Mycobacterium tuberculosis; assay: Antitubercular activity against rifampin-resistant Mycobacterium tuberculosis H37Rv ATCC 27294 after 7 days by microplate alamar blue assay
How it was run: (§1)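 12.8 mM DMSO stocks; two-fold dilutions in Middlebrook 7H12 broth, final 128 to 0.5 µM. Inoculum 2 × 10⁵ cfu/mL, 37 °C. On day 7, Tween 80 plus Alamar Blue added; fluorescence read (ex 530/em 590 nm) after 16-24 h more. MIC = lowest concentration giving ≥90% fluorescence drop versus bacteria-only controls; mean of two runs. RMP and INH positive controls.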

[2] = system: Mycobacterium tuberculosis; assay: Antitubercular activity against isoniazid-resistant Mycobacterium tuberculosis H37Rv ATCC 27294 after 7 days by microplate alamar blue assay; how it was run: as §1
[3] = system: Mycobacterium tuberculosis; assay: Antitubercular activity against streptomycin-resistant Mycobacterium tuberculosis H37Rv ATCC 27294 after 7 days by microplate alamar blue assay; how it was run: as §1

SMILES	MIC [1]	MIC [2]	MIC [3]
CCOC(=O)c1cc(-c2cccc(Oc3cc(C(F)(F)F)nc4ccccc34)c2)on1	1.27 µM (≈ 0.544 µg/mL)	1.63 µM (≈ 0.698 µg/mL)	1.4 µM (≈ 0.6 µg/mL)
CCOC(=O)c1cc(COc2cc(C(F)(F)F)nc3cc(C(F)(F)F)cc(C(F)(F)F)c23)on1	0.99 µM (≈ 0.497 µg/mL)	0.98 µM (≈ 0.492 µg/mL)	1.55 µM (≈ 0.779 µg/mL)
NNC(=O)c1ccncc1 [ISONIAZID]	0.43 µM (≈ 0.059 µg/mL)	> 128 µM	0.45 µM (≈ 0.0617 µg/mL)
CO[C@H]1/C=C/O[C@@]2(C)Oc3c(C)c(O)c4c(O)c(c(/C=N/N5CCN(C)CC5)c(O)c4c3C2=O)NC(=O)/C(C)=C\C=C\[C@H](C)[C@H](O)[C@@H](C)[C@@H](O)[C@@H](C)[C@H](OC(C)=O)[C@@H]1C [RIFAMPIN]	> 32 µM	0.06 µM (≈ 0.0494 µg/mL)	0.05 µM (≈ 0.0411 µg/mL)
CN[C@@H]1[C@H](O[C@H]2[C@H](O[C@H]3[C@H](O)[C@@H](O)[C@H](N=C(N)N)[C@@H](O)[C@@H]3N=C(N)N)O[C@@H](C)[C@]2(O)C=O)O[C@@H](CO)[C@H](O)[C@H]1O [STREPTOMYCIN]	0.2 µM (≈ 0.116 µg/mL)	0.38 µM (≈ 0.221 µg/mL)	> 32 µM
